Measured values reported in ChEMBL document CHEMBL5584363, “Euphane and Tirucallane Triterpenes with Trypanocidal Activity from Euphorbia desmondii” (J Nat Prod, 2024).
Active and inactive are the calls of the source. The calls are words filed in the database; no cut-off is given here.

Key:
[1] = Selectivity index, ratio of IC50 for mouse RAW264.7 cells to IC50 for antitrypanosomal activity against Trypanosoma cruzi epimastigotes Y (ATCC 50832) expressing GFP; assay type: toxicity; conditions: read-out: Ratio IC50
[2] = Cytotoxicity against mouse RAW264.7 cells assessed as reduction in cell viability; assay type: toxicity, cell-based
Trypanosoma cruzi [3] = test: Antitrypanosomal activity against Trypanosoma cruzi epimastigotes Y (ATCC 50832) expressing GFP incubated for 72 hrs by XTT assay; assay type: functional, organism-based
How it was run: (§1)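 Y-strain epimastigotes kept in LIT medium with 10% heat-inactivated FBS at 28 °C; log-phase cells used. 1.5 × 10^5 parasites per well. Exposure at 10 μM (screen) or six concentrations from 10–0.3 μM for 72 h at 28 °C, with benznidazole control. XTT/PMS added for 2.5 h at 28 °C, then MeOH fixation and A490. Viability given as % of vehicle, or IC50. Triplicate, at least two independent experiments.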

Trypanosoma cruzi [4] = test: Antitrypanosomal activity against Trypanosoma cruzi epimastigotes Y (ATCC 50832) expressing GFP at 10 uM incubated for 72 hrs by XTT assay; assay type: functional, organism-based; how it was run: as §1
[5] = Effect on Trypanosoma cruzi epimastigotes Y (ATCC 50832) expressing GFP proliferation assessed as increase in cell proliferation at 0.3 uM incubated for 72 hrs by XTT assay relative to control; assay type: functional; how it was run: as §1
Trypanosoma cruzi [6] = test: Antitrypanosomal activity against Trypanosoma cruzi trypomastigotes Y (ATCC 50832) expressing GFP infected in CCL39 cells assessed as reduction in parasite replication measured after 1 hr by microscopy; assay type: functional, organism-based
How it was run: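 CCL39 fibroblasts seeded at 20,000 cells/mL and left to adhere 24 h. Infected with trypomastigotes at multiplicity 10. Next day free parasites washed off and compound added in RPMI with 2% hiFBS. On day 4 after infection, cells fixed in 4% paraformaldehyde for 1 h and imaged by brightfield and GFP fluorescence microscopy.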

[7] = Selectivity index, ratio of IC50 for mouse RAW264.7 cells to IC50 for antitrypanosomal activity against Trypanosoma cruzi […] Y (ATCC 50832) expressing GFP infected in mouse RAW264.7 cells assessed as inhibition of parasite replication; assay type: toxicity, cell-based; conditions: read-out: Ratio IC50
Trypanosoma cruzi [8] = test: Antitrypanosomal activity against Trypanosoma cruzi […] Y (ATCC 50832) expressing GFP infected in mouse RAW264.7 cells assessed as inhibition of parasite replication measured after 6 days by FACS analysis; assay type: functional, organism-based; conditions: time 6.0 day
How it was run: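 RAW264.7 cells seeded at 40,000 or 10,000 cells/mL and left to adhere 24 h. Infected with swim-out trypomastigotes at multiplicity 10. Next day free parasites washed off and compound added in RPMI with 2% FBS. After 6 days, released GFP parasites fixed in 4% paraformaldehyde 1 h and counted by FACS. Run in triplicate with DMSO and benznidazole controls.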

SMILES: CC(=O)CCC[C@H](C)[C@@H]1CC[C@]2(C)C3=C(C(=O)C[C@@]12C)[C@@]1(C)CC[C@H](O)C(C)(C)[C@@H]1CC3=O
- selectivity ratio [1]: 6.6
- IC50 [2]: 24.4 µM
- IC50 (Trypanosoma cruzi [3]): 3.7 µM
- Activity (Trypanosoma cruzi [4]): Active
- Activity [5]: 15%

SMILES: C[C@H](C/C=C/C(C)(C)OO)[C@@H]1CC[C@]2(C)C3=C(CC[C@@]12C)[C@@]1(C)CC[C@H](O)C(C)(C)[C@@H]1CC3=O
- Activity (Trypanosoma cruzi [6]): Active
- selectivity ratio [7]: > 10
- inhibition (Trypanosoma cruzi [8]): Dose-Dependent Effect

SMILES: C[C@@H](C/C=C/C(C)(C)OO)[C@@H]1CC[C@]2(C)C3=C(C(OO)C[C@@]12C)[C@@]1(C)CC[C@H](O)C(C)(C)[C@@H]1CC3=O (some centres not stated)
- Activity (Trypanosoma cruzi [4]): Active
- Activity [5]: 15%

SMILES: CC(C)=CCC[C@@H](C)[C@@H]1CC[C@]2(C)C3=C(C(=O)C[C@@]12C)[C@@]1(C)CC[C@H](O)C(C)(C)[C@@H]1C[C@H]3O
- Activity (Trypanosoma cruzi [4]): Active
- Activity [5]: 15%
